Series [1] in a line: Amount of free iron in Fe3+/ligand system at pH 2. Particulars: buffer.
Series [2] is described as follows: Chemical stability in phosphate buffer at pH 7 after 8 hrs. It is filed as physicochemical. The method in brief:
(§1)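 The ligand was held at 5×10−5 M in 10−2 M phosphate buffer, pH 7, at 37 °C and constant ionic strength. Degradation was followed as the change in absorbance at 345 nm. First-order kinetics were taken from ln(At/A0) versus time.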

The nature of series [3]: Chemical stability in phosphate buffer at pH 7. It is filed as physicochemical. The method in brief: as §1
Series [4] in a line: Protonation constant, pKa by spectrophotometric method. It is filed as physicochemical. The method in brief: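 Aqueous ligand solutions (2.5×10−5 M) were titrated spectrophotometrically, adjusting pH from 1 to 11 with concentrated NaOH or HCl. The UV absorbance maximum (320–365 nm) was followed versus pH. Protonation constants were computed from the spectral data.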
Series [5] in a line: Protonation constant, pKa by potentiometric method. It is filed as physicochemical. The method, boiled down: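 Potentiometric titration of 3×10−3 M ligand in water at 25.0 °C, ionic strength 0.1 M (NaNO3), under nitrogen. The titrant was 1×10−2 M NaOH, over pH 2–10, with 600–720 s per point. At least 10 titrations of 40 points each were run, and constants were refined by least squares.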

A short description of series [6]: Octanol-water partition coefficient, log P after 4 hrs by shake flask method. It is filed as physicochemical. The method in brief:
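Shake-flask method at pH 7.0 (phosphate buffer). Water presaturated with n-octanol was mixed with the ligand or the Fe:L 1:3 system (10−4 M stock) and shaken at 37 °C for 4 h. After phase separation, aqueous concentration was measured spectrophotometrically. Log P is the log of the octanol/water concentration ratio.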

A short description of series [7]: Cytotoxicity against african green monkey Vero cells at 800 uM. It is filed as cell-based. To be noted: chlorocebus sabaeus, read-out: INH. The method, boiled down: (§2)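 Vero cells (African green monkey kidney) were grown in MEM with 10% heat-inactivated FCS at 37 °C in 5% CO2. Cells were seeded at 4×10^4 cells/well and grown 72 h with a range of compound concentrations. They were then methanol-fixed, stained with crystal violet, and the dye was extracted into acidic isopropanol and read at 540 nm. Survival is % of untreated control, mean ± SD of 3 experiments, each in triplicate.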

Series [8] in a line: Cytotoxicity against african green monkey Vero cells at 600 uM. It is filed as cell-based. To be noted: chlorocebus sabaeus, read-out: INH. The method, boiled down: as §2
In series [9] the test system is Liver microsomes. The series is described as follows: Antioxidant activity against ferric ion (Fe3+-ADP)-induced lipid peroxidation in rat liver microsomes. Particulars: Microsome. On the technique in general: Liver microsomes are vesicles of endoplasmic reticulum, rich in cytochrome P450 enzymes.
Series [10] concerns Vero. Briefly: Cytotoxicity against african green monkey Vero cells. It is filed as cell-based. Particulars: Chlorocebus sabaeus. The method in brief:
as §2

Series [11] has as its system Liver microsomes. Briefly: Antioxidant activity against ferric ion (Fe3+-ADP)-induced lipid peroxidation in rat liver microsomes after 30 mins. To be noted: Microsome.
Series [12] relates to Vero. The series is described as follows: Cytotoxicity against african green monkey Vero cells at 400 uM. It is filed as cell-based. To be noted: chlorocebus sabaeus. The method in brief: as §2
Series [13] in a line: Chemical stability in phosphate buffer at pH 7 after 1 hr. It is filed as physicochemical. Particulars: pH 7, 1 h.
The nature of series [14]: Cytotoxicity against african green monkey Vero cells at 5 uM. It is filed as cell-based. To be noted: chlorocebus sabaeus, read-out: INH.
Series [15] can be described thus: Cytotoxicity against african green monkey Vero cells at 10 uM. It is filed as cell-based. To be noted: chlorocebus sabaeus, read-out: INH.

Calls of active or inactive are those of the source. The rule behind the calls is not given here. Bounds are passed on as bounds.

Data on five molecules can be found in ChEMBL document CHEMBL1154487, “Synthesis, chemical and biological studies on new Fe(3+)-glycosilated beta-diketo complexes for the treatment of iron deficiency” (Eur J Med Chem, 2008).

Broadly, the half-life is the time in which the quantity being followed falls by half. Broadly, the pKa is the negative logarithm of the acid dissociation constant. In general, logP refers to a log measure of how a compound divides between an organic and an aqueous phase. For orientation: IC50 means the midpoint of a concentration-inhibition curve.

In [1], `O=C(O)[C@H](O)[C@@H](O)[C@H](O)[C@H](O)CO` [GLUCONIC ACID] gave an Activity of 60%.

The molecule `CC(=O)/C=C(O)/C=C/c1ccc(O[C@@H]2O[C@H](CO)[C@@H](O)[C@H](O)[C@H]2O)cc1` displayed a Degradation % at 8 h in [2] of under 10%. This molecule also yielded a half-life in [3] of over 100 h. The pKa in [4] is 9.22; in series [5], 9.26. In series [6], the logP at 4 h was found to be 0.39. For the same molecule, in series [7], the cytotoxicity at 800 µM came to 40%. Besides, the cytotoxicity at 600 µM in series [8] was 2%. This molecule came in with an Activity in [1] of 30%. Besides, the result with Liver microsomes [9] was inactive.

In turn, `COc1cc(/C=C/C(O)=C/C(C)=O)ccc1O[C@@H]1O[C@H](CO)[C@@H](O)[C@H](O)[C@H]1O` returned a Degradation % at 8 h in series [2] of under 10%. The molecule further registered a half-life in series [3] of over 100 h. The pKa was 8.73 in series [4] and 8.75 in series [5]. This molecule also returned a logP at 4 h in [6] of 0.13. For the same molecule, the cytotoxicity at 800 µM in series [7] amounted to 65%. Further, the cytotoxicity at 600 µM in series [8] came out at 40%. Further, half-maximal inhibition in the series with Vero [10] (IC50) required 700 µM. The Activity in series [1] amounted to 40%. Further, in the series with Liver microsomes [11], the outcome was Active.

The molecule `CC(=O)/C=C(O)/C=C/c1ccc(O[C@@H]2O[C@H](CO)[C@@H](O)[C@H](O)[C@H]2O)c(O)c1` yielded a Degradation % at 8 h in [2] of under 10%. The half-life in series [3] is over 100 h. The pKa in series [4] and in series [5] was 8.03 in each case. The molecule further showed a logP at 4 h in series [6] of 0.32. In addition, the Activity in the series on Vero [12] was found to be 10%; in series [1], 20%. The cytotoxicity at 800 µM in [7] was determined as 20%. The result in the series with Liver microsomes [9] was inactive.

`COc1cc(/C=C/C(=O)CC(=O)/C=C/c2ccc(O)c(OC)c2)ccc1O` [CURCUMIN]: the Stability result in [13] is “Unstable”. Besides, the half-life in [3] came out at 0.167 h. In series [14], the cytotoxicity at 5 µM was 10%. Further, in [15], the cytotoxicity at 10 µM was determined as 20%.
